Laboratory results published in ChEMBL document CHEMBL4477211, “Synthesis and Investigation of Tetrahydro-β-carboline Derivatives as Inhibitors of the Breast Cancer Resistance Protein (ABCG2)” (J Med Chem, 2016).

What was measured:
[1] = molecular target: ATP-dependent translocase ABCB1 (Homo sapiens, UniProt P08183); test: Inhibition of ABCB1 in human A2780/ADR cells assessed as reduction in calcein AM efflux pre-incubated for 30 mins before calcein AM addition and measured for 60 mins by microplate reader analysis relative to control; assay type: cell-based
Sequence of ATP-dependent translocase ABCB1 (P08183 whole entry): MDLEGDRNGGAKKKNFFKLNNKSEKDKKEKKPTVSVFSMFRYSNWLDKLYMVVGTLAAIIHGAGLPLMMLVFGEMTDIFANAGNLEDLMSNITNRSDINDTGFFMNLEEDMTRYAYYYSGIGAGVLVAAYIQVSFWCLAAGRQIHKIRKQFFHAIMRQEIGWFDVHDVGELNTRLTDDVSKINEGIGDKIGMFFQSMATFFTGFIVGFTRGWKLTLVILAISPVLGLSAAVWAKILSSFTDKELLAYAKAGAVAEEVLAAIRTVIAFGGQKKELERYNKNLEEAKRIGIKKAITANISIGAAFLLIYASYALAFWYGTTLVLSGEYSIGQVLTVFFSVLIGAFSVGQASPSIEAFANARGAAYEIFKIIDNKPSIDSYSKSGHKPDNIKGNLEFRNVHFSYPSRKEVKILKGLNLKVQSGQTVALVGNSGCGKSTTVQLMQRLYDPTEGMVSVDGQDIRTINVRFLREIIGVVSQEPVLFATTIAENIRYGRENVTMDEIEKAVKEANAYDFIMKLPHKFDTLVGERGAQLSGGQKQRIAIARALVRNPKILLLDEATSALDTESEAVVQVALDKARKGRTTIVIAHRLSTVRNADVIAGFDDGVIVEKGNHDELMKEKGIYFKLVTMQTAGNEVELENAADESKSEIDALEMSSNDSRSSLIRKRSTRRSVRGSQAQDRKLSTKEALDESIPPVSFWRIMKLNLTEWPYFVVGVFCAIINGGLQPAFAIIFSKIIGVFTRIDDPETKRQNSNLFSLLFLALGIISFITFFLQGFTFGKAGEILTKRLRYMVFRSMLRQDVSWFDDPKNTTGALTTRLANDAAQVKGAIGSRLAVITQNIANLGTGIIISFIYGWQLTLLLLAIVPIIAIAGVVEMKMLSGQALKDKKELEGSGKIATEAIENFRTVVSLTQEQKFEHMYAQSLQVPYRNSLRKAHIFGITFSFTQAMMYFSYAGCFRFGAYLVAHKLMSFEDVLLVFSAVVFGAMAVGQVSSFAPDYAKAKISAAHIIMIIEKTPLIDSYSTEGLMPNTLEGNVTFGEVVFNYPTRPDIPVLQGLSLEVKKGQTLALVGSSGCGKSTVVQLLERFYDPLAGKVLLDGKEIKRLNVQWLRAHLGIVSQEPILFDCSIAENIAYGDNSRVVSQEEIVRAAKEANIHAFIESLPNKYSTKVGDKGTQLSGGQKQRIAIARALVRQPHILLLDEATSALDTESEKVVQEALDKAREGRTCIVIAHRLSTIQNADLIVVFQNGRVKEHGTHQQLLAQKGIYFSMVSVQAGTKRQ

[2] = molecular target: T1, Broad substrate specificity ATP-binding cassette transporter ABCG2 (Homo sapiens, UniProt Q9UNQ0); test: Inhibition of human ABCG2 expressed in MDCK2 cells assessed as reduction in Hoechst 33342 efflux pre-incubated for 30 mins before Hoechst 33342 addition and measured for 120 mins by microplate reader analysis; assay type: cell-based
T1 sequence (Q9UNQ0 whole entry): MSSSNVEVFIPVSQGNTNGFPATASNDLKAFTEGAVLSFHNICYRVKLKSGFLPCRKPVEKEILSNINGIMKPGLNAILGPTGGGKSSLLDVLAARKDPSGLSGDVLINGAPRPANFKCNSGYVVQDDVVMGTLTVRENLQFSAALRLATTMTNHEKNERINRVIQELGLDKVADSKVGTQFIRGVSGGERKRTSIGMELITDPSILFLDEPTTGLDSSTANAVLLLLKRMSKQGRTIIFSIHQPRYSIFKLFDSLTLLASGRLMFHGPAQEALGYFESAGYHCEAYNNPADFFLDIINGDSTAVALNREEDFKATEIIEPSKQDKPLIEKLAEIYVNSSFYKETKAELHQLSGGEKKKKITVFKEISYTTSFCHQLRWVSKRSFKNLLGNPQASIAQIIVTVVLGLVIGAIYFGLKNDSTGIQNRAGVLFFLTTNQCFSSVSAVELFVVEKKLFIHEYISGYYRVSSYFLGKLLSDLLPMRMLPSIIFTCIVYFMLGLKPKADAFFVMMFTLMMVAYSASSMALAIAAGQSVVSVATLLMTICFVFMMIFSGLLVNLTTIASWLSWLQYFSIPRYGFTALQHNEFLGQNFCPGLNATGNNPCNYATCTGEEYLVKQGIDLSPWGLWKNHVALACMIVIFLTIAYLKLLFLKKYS
Method in brief: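 Compound dilutions up to 10 µM (from 10 mM DMSO stocks) pre-incubated 30 min at 37 °C. Hoechst 33342 then added from 6 µM solution. Fluorescence (ex 355/em 460 nm) read each 60 s over 120 min.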

ABCB1 = ABCB1 (Homo sapiens, UniProt P08183); test: Inhibition of ABCB1 in human A2780/ADR cells assessed as reduction in calcein AM efflux at 10 uM pre-incubated for 30 mins before calcein AM addition and measured for 60 mins by microplate reader analysis relative to control; assay type: cell-based; conditions: probe calcein AM
Sequence of ABCB1 (P08183 whole entry): as the sequence (P08183 whole entry) above
Method in brief: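 Compound at 10 µM pre-incubated 30 min at 37 °C. Calcein AM added from 3.125 µM solution. Fluorescence (ex 485/em 520 nm) read every 60 s for 60 min.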

[3] = molecular target: T1, Broad substrate specificity ATP-binding cassette transporter ABCG2; test: Inhibition of human ABCG2 expressed in MDCK2 cells assessed as reduction in pheophorbide A efflux pre-incubated for 30 mins before pheophorbide A addition and measured for 120 mins by flow cytometry
[4] = Ratio of GI50 for wild-type MDCK2 cells to IC50 for human ABCG2 expressed in MDCK2 cells
[5] = Cytotoxicity against MDCK2 cells expressing human ABCG2 assessed as reduction in cell viability after 72 hrs by MTT assay; assay type: ADME, cell-based, Canis lupus familiaris; conditions: dog, MDCK2 (MDCK-II) cells expressing human ABCG2
Method in brief: (§1)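 MDCK II cells retrovirally transfected with human ABCG2-GFP cDNA, and wild-type MDCK II, in DMEM with 10% FBS. Seeded at 3 x 10^3 cells/well and attached 6 h at 37 °C, 5% CO2. Compounds up to 100 µM for 72 h. Controls were 10% DMSO and medium. MTT (5 mg/ml) added for 1 h, read at 570 nm minus 690 nm. Data normalised; GI50 from variable-slope sigmoidal fit.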

[6] = molecular target: T1, Broad substrate specificity ATP-binding cassette transporter ABCG2; test: Inhibition of human ABCG2 expressed in baculovirus infected Sf9 cell membrane assessed as inhibition of vanadate sensitive ATPase activity at 1 uM after 20 mins by colorimetric method; conditions: sf9, 20 min
[7] = molecular target: T1, Broad substrate specificity ATP-binding cassette transporter ABCG2; test: Reversal of human ABCG2-mediated resistance to SN-38 in human ABCG2 expressed MDCK2 cells assessed as reduction in SN-38 GI50 after 72 hrs by MTT assay
[8] = molecular target: T1, Broad substrate specificity ATP-binding cassette transporter ABCG2; test: Inhibition of human ABCG2 expressed in baculovirus infected Sf9 cell membrane assessed as inhibition of vanadate sensitive quercetin-stimulated ATPase activity after 20 mins by colorimetric method
Method in brief: (§2)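 Cholesterol-loaded membranes from Sf9 cells infected with baculovirus carrying human wild-type ABCG2; 10 µg protein per reaction. Buffer: 40 mM MOPS-Tris pH 7.0, 50 mM KCl, 2 mM DTT, 0.5 mM EGTA-Tris, 5 mM azide, 1 mM ouabain. Started with 3.3 mM MgATP, 20 min at 37 °C, stopped with SDS. Pi measured by molybdate/ascorbate colour at 880 nm against K2HPO4 standard.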

ABCG2 = molecular target: T2, ABCG2 (Homo sapiens, UniProt Q9UNQ0); test: Ratio of IC50 for human ABCG2 expressed in baculovirus infected Sf9 cell membrane assessed as inhibition of vanadate sensitive quercetin-stimulated ATPase activity to IC50 for human ABCG2 expressed in baculovirus infected Sf9 cell membrane assessed as inhibition of vanadate sensitive basal ATPase activity; conditions: read-out: Ratio IC50
T2 sequence (Q9UNQ0 whole entry): T1 sequence (Q9UNQ0 whole entry)

[9] = Cytotoxicity against wild-type MDCK2 cells assessed as reduction in cell viability after 72 hrs by MTT assay; assay type: cell-based, Canis lupus familiaris; conditions: dog, wild-type MDCK2 (MDCK-II) cells; method in brief: as §1
[10] = molecular target: T1, Broad substrate specificity ATP-binding cassette transporter ABCG2; test: Inhibition of human ABCG2 expressed in baculovirus infected Sf9 cell membrane assessed as inhibition of vanadate sensitive basal ATPase activity after 20 mins by colorimetric method; method in brief: as §2
[11] = Ratio of GI50 for MDCK2 cells expressing human ABCG2 to IC50 for human ABCG2 expressed in MDCK2 cells
[12] = Solubility in pH 7.4 Krebs-HEPES buffer at 10 uM after 2 hrs by UV-visible spectrophotometric analysis; assay type: physicochemical; conditions: pH 7.4, 2 h
Method in brief: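 10 µM test solutions prepared from DMSO stocks as for the Hoechst 33342 assay, in Krebs-HEPES pH 7.4. Absorbance at an absorption peak maximum recorded every 120 s for 2 h at room temperature by UV/visible spectrophotometer.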

| SMILES | IC50 [1] | IC50 ([2]; read-out: IC50) | inhibition at 1 h, 10 µM (ABCB1) | also measured |
| --- | --- | --- | --- | --- |
| COc1ccc(C2c3[nH]c4ccccc4c3CCN2C(=O)c2ccccc2)cc1OC (configuration not stated) | 7330 nM | 3620 nM | > 25% |  |
| O=C(c1ccc(Cl)cc1)N1CCc2c([nH]c3ccccc23)C1c1ccc(Br)cc1 (configuration not stated) |  | 1780 nM | < 25% |  |
| c1ccc(C2NCCc3c2[nH]c2ccccc32)cc1 (configuration not stated) |  |  | < 25% | IC50 [3]: Not Active; IC50 [2]: Not Active |
| O=C(c1cccc2ccccc12)N1CCc2c([nH]c3ccccc23)C1c1ccc(Cl)c(Cl)c1 (configuration not stated) |  | 1320 nM | < 25% |  |
| O=C(c1ccccc1)N1CCc2c([nH]c3ccccc23)C1c1ccc(Br)cc1 (configuration not stated) |  | 687 nM | < 25% | Ratio [4]: 20 - 30; GI50 at 72 h [5]: 20600 nM; inhibition (INH) [6]: Active; Activity [7]: Dose-dependent effect; IC50 [8]: 863 nM; selectivity ratio (ABCG2): 7.7; GI50 at 72 h [9]: 19400 nM; IC50 [10]: 112 nM; Ratio [11]: 20 - 30 |
| O=C(c1ccccc1)N1CCc2c([nH]c3ccccc23)C1c1cccc(Cl)c1 (configuration not stated) | 22500 nM | 869 nM | > 25% | IC50 ([3]; read-out: IC50): 811 nM |
| O=C(c1ccc(Cl)cc1)N1CCc2c([nH]c3ccccc23)C1c1ccc(F)c(F)c1 (configuration not stated) | 23400 nM | 1260 nM | > 25% |  |
| COc1cccc(C(=O)N2CCc3c([nH]c4ccccc34)C2c2ccc(Cl)c(Cl)c2)c1 (configuration not stated) |  | 238 nM | < 25% | Ratio [4]: <=20; GI50 at 72 h [5]: 5820 nM; inhibition (INH) [6]: Active; Activity [7]: Dose-dependent effect; IC50 [8]: 262 nM; selectivity ratio (ABCG2): 7; GI50 at 72 h [9]: 6550 nM; IC50 ([3]; read-out: IC50): 206 nM; IC50 [10]: 38 nM; Ratio [11]: <=20 |
| COc1ccc(C(=O)N2CCc3c([nH]c4ccccc34)C2c2ccc(Cl)c(Cl)c2)cc1OC (configuration not stated) | 14300 nM | 698 nM | > 25% |  |
| N#Cc1cccc(C2c3[nH]c4ccccc4c3CCN2C(=O)c2ccccc2)c1 (configuration not stated) | 6550 nM | 2000 nM | > 25% |  |
| O=C(c1ccccc1)N1CCc2c([nH]c3ccccc23)C1c1ccc(F)cc1 (configuration not stated) | 13400 nM | 1890 nM | > 25% |  |
| O=C(c1ccccc1)N1CCc2c([nH]c3ccccc23)C1c1ccccc1F (configuration not stated) | 11300 nM | 4490 nM | > 25% |  |
| O=C(c1ccccc1)N1CCc2c([nH]c3ccccc23)C1c1ccc(F)c(F)c1 (configuration not stated) | 8760 nM | 1100 nM | > 25% | IC50 ([3]; read-out: IC50): 1800 nM |
| COc1ccc2c(c1)[nH]c1c(C)nccc12 [HARMINE] |  |  |  | GI50 at 72 h [5]: 2420 nM; inhibition (INH) [6]: Not Active; GI50 at 72 h [9]: 2300 nM |
| COc1ccc(C(=O)N2CCc3c([nH]c4ccccc34)C2c2cccc(OC)c2)cc1 (configuration not stated) | 3380 nM | 1450 nM | > 25% |  |
| COc1ccc(C(=O)N2CCc3c([nH]c4ccccc34)C2c2ccc(F)c(F)c2)cc1OC (configuration not stated) | 2860 nM | 1100 nM | > 25% |  |
| COc1ccc(C(=O)N2CCc3c([nH]c4ccccc34)C2c2cccc(Cl)c2)cc1 (configuration not stated) | 19200 nM | 883 nM | > 25% |  |

| SMILES | IC50 [1] | IC50 ([2]; read-out: IC50) | inhibition at 1 h, 10 µM (ABCB1) | also measured |
| --- | --- | --- | --- | --- |
| COc1ccc(C(=O)N2CCc3c([nH]c4ccccc34)C2c2ccc(C(F)(F)F)cc2)cc1 (configuration not stated) |  | 1230 nM | < 25% | solubility [12]: Soluble |
| c1ccc(CN2CCc3c([nH]c4ccccc34)C2c2ccccc2)cc1 (configuration not stated) |  | > 10000 nM | < 25% | solubility [12]: Soluble |
| COc1ccc2[nH]c3c(c2c1)CCN(C(=O)c1ccccc1)C3c1ccc(Cl)c(Cl)c1 (configuration not stated) |  | 382 nM | < 25% | Ratio [4]: <=20; GI50 at 72 h [5]: 4170 nM; inhibition (INH) [6]: Active; Activity [7]: Dose-dependent effect; IC50 [8]: 299 nM; selectivity ratio (ABCG2): 10.4; GI50 at 72 h [9]: 5270 nM; IC50 [10]: 29 nM; Ratio [11]: <=20 |
| COc1cccc(C2NCCc3c2[nH]c2ccccc32)c1 (configuration not stated) |  |  | < 25% | IC50 [3]: Not Active; IC50 [2]: Not Active |
| CCn1c2c(c3ccccc31)CCN(C(=O)c1ccccc1)C2c1ccccc1 (configuration not stated) | 9230 nM | 10400 nM | > 25% | solubility [12]: Soluble |
| Clc1ccc(C2c3[nH]c4ccccc4c3CCN2Cc2ccccc2)cc1Cl (configuration not stated) |  | > 10000 nM | < 25% | solubility [12]: Soluble |
| COc1ccc(C(=O)N2CCc3c([nH]c4ccccc34)C2c2ccccc2)cc1 (configuration not stated) | 9550 nM | 1750 nM | > 25% |  |
| COc1ccc(C(=O)N2CCc3c([nH]c4ccccc34)C2c2ccc(F)c(F)c2)cc1 (configuration not stated) | 8240 nM | 805 nM | > 25% |  |
| COc1ccc(C2c3[nH]c4ccccc4c3CCN2C(=O)c2ccccc2)cc1 (configuration not stated) | 12000 nM | 2210 nM | > 25% |  |
| Cc1ccc(C2c3[nH]c4ccccc4c3CCN2C(=O)c2ccccc2)cc1 (configuration not stated) |  | 1430 nM | < 25% |  |
| CC(=O)Nc1ccc(C2c3[nH]c4ccccc4c3CCN2C(=O)c2ccccc2)cc1 (configuration not stated) | 7400 nM | 7820 nM | > 25% | solubility [12]: Soluble |
| O=C(c1ccc(Cl)cc1)N1CCc2c([nH]c3ccccc23)C1c1ccc(Cl)c(Cl)c1 (configuration not stated) |  | 1030 nM | < 25% |  |
| CCn1c2c(c3ccccc31)CCN(C(=O)c1cccc(OC)c1)C2c1ccc(Cl)c(Cl)c1 (configuration not stated) |  | > 10000 nM | < 25% | solubility [12]: Soluble |
| CC(C)CC1c2[nH]c3ccccc3c2CCN1C(=O)c1ccccc1 (configuration not stated) | 12900 nM | 2330 nM | > 25% |  |
| COc1cccc(C2c3[nH]c4ccccc4c3CCN2C(=O)c2ccccc2)c1 (configuration not stated) | 6220 nM | 1920 nM | > 25% |  |
| O=C(c1ccccc1)N1CCc2c([nH]c3ccccc23)C1c1ccccc1 (configuration not stated) | 7940 nM | 2780 nM | > 25% | GI50 at 72 h [5]: 12900 nM; inhibition (INH) [6]: Active; Activity [7]: Dose-dependent effect; solubility [12]: Soluble; IC50 [8]: 2020 nM; selectivity ratio (ABCG2): 10.3; GI50 at 72 h [9]: 12400 nM; IC50 [10]: 196 nM |
